Data set [1] can be described thus: Potassium salt excretion in conscious rat at the dose of 30 mg/kg expressed as urinary excretion in treated rats/urinary excretion in control rats. In kind it is ADME, organism-based, Urine. The arrangement: dose 30 mg/kg. The settings on record: in vivo. Summed up: (§1)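 Male rats (~160 g) fasted 24 h, water withheld 1.5 h; oral gavage of compound (0.3-100 mg/kg) in 25 mL/kg saline with 0.5% carboxymethylcellulose; 5 h urine collection in metabolism cages. Urine volume, Na+ and K+ (flame photometry) expressed as treated/control excretion ratio.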

Data set [2] is described as follows: Sodium salt excretion in conscious rat at the dose of 10 mg/kg expressed as urinary excretion in treated rats/urinary excretion in control rats. Format: ADME, organism-based, Urine. The arrangement: dose 10 mg/kg. The settings on record: in vivo. Summed up: as §1
Data set [3] deals with Rattus norvegicus. The data set can be described thus: Compound was tested for urinary volume excretion in conscious rat at the dose of 100 mg/kg expressed as urinary excretion in treated rats/urinary excretion in control rats. Format: ADME, organism-based, Urine. The arrangement: dose 100 mg/kg. The conditions noted are these: in vivo. Summed up:
as §1

Data set [4] concerns Rattus norvegicus. As to the kind of experiment: Compound was tested for urinary volume excretion in conscious rat at the dose of 0.3 mg/kg expressed as urinary excretion in treated rats/urinary excretion in control rats. On the set-up: dose 0.3 mg/kg. The settings on record: in vivo. Format: ADME, organism-based, Urine. Summed up:
as §1

Data set [5] can be described thus: Sodium salt excretion in conscious rat at the dose of 100 mg/kg expressed as urinary excretion in treated rats/urinary excretion in control rats. Format: ADME, organism-based, Urine. On the set-up: dose 100 mg/kg. The settings on record: in vivo. Summed up:
as §1

The nature of data set [6]: Sodium salt excretion in conscious rat at the dose of 1.0 mg/kg expressed as urinary excretion in treated rats/urinary excretion in control rats. In kind it is ADME, organism-based, Urine. On the set-up: dose 1 mg/kg. The conditions noted are these: in vivo. Summed up: as §1
Data set [7] can be described thus: Potassium salt excretion in conscious rat at the dose of 0.3 mg/kg expressed as urinary excretion in treated rats/urinary excretion in control rats. In kind it is ADME, organism-based, Urine. The arrangement: dose 0.3 mg/kg. The settings on record: in vivo. Summed up: as §1
For data set [8], the system named is Rattus norvegicus. As to the kind of experiment: Inhibition of RPAR administered perorally at 100 mg/kg dose. In kind it is functional. The settings on record: route oral. Summed up:
(§2)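 Male Wistar rats (180-200 g), 5-10/group, dosed orally (water with Tween-80 suspension) 1 h before iv sensitization with 1 mg bovine serum albumin; 24-h fasted. 60 min later subplantar challenge with 200 µg anti-BSA in left hindpaw. Paw swelling by mercury displacement plethysmography at 2 h post-challenge.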

Data set [9] concerns Rattus norvegicus. The data set can be described thus: Inhibition of RPAR administered perorally at 50 mg/kg dose. Format: functional. The conditions noted are these: route oral. Summed up:
as §2

Data set [10] is filed under the species Rattus norvegicus. As to the kind of experiment: Diuretic activity in rats. In kind it is functional, Urine. Summed up: (§3)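 Male rats (~160 g) fasted 24 h, water withheld 1.5 h, both withheld during test. Gavage 25 mL/kg 0.9% saline with 0.5% carboxymethylcellulose containing compound at 40 mg/kg; urine collected 5 h in metabolism cages. Two-stage test, T/C urine volume per stage; active if product of stage T/Cs ≥3.34.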

The nature of data set [11]: Potassium salt excretion in conscious rat at the dose of 100 mg/kg expressed as urinary excretion in treated rats/urinary excretion in control rats. In kind it is ADME, organism-based, Urine. On the set-up: dose 100 mg/kg. The conditions noted are these: in vivo. Summed up: as §1
The subject of data set [12] is Rattus norvegicus. The data set can be described thus: Compound was tested for urinary volume excretion in conscious rat at the dose of 1.0 mg/kg expressed as urinary excretion in treated rats/urinary excretion in control rats. In kind it is ADME, organism-based, Urine. On the set-up: dose 1 mg/kg. The settings on record: in vivo. Summed up: as §1
The nature of data set [13]: Sodium salt excretion in conscious rat at the dose of 3.0 mg/kg expressed as urinary excretion in treated rats/urinary excretion in control rats. Format: ADME, organism-based, Urine. On the set-up: dose 3 mg/kg. The conditions noted are these: in vivo. Summed up:
as §1

Data set [14] has as its system Rattus norvegicus. As to the kind of experiment: Compound was tested for urinary volume excretion in conscious rat at the dose of 3.0 mg/kg expressed as urinary excretion in treated rats/urinary excretion in control rats. Format: ADME, organism-based, Urine. The arrangement: dose 3 mg/kg. The settings on record: in vivo. Summed up: as §1
The subject of data set [15] is Rattus norvegicus. The data set can be described thus: Blood pressure change in rats after oral administration of 50 mg/kg dose after 24 hours. Format: functional. Summed up: (§4)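 Restrained female Sprague–Dawley rats with indwelling aortic cannulas exteriorized at the nape; direct arterial pressure via transducer, mean pressure by electrical integration of phasic pressure. Readings before and 4 and 24 h after oral dosing (carboxymethylcellulose suspension, 10 mL/kg). Value is change in mean arterial pressure, averaged over two animals.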

Data set [16] has as its system Rattus norvegicus. As to the kind of experiment: Compound was tested for urinary volume excretion in conscious rat at the dose of 30 mg/kg expressed as urinary excretion in treated rats/urinary excretion in control rats. The settings on record: in vivo. On the set-up: dose 30 mg/kg. Format: ADME, organism-based, Urine. Summed up:
as §1

A short description of data set [17]: Potassium salt excretion in conscious rat at the dose of 10 mg/kg expressed as urinary excretion in treated rats/urinary excretion in control rats. Format: ADME, organism-based, Urine. The arrangement: dose 10 mg/kg. The settings on record: in vivo. Summed up:
as §1

Data set [18] in a line: Sodium salt excretion in conscious rat at the dose of 0.3 mg/kg expressed as urinary excretion in treated rats/urinary excretion in control rats. The arrangement: dose 0.3 mg/kg. The conditions noted are these: in vivo. Format: ADME, organism-based, Urine. Summed up: as §1
Data set [19] can be described thus: Sodium salt excretion in conscious rat at the dose of 30 mg/kg expressed as urinary excretion in treated rats/urinary excretion in control rats. In kind it is ADME, organism-based, Urine. On the set-up: dose 30 mg/kg. The settings on record: in vivo. Summed up: as §1
A short description of data set [20]: Potassium salt excretion in conscious rat at the dose of 3.0 mg/kg expressed as urinary excretion in treated rats/urinary excretion in control rats. Format: ADME, organism-based, Urine. The arrangement: dose 3 mg/kg. The conditions noted are these: in vivo. Summed up:
as §1

The subject of data set [21] is Rattus norvegicus. The data set can be described thus: Compound was tested for urinary volume excretion in conscious rat at the dose of 10 mg/kg expressed as urinary excretion in treated rats/urinary excretion in control rats. The arrangement: dose 10 mg/kg. The conditions noted are these: in vivo. Format: ADME, organism-based, Urine. Summed up:
as §1

The subject of data set [22] is Rattus norvegicus. The data set can be described thus: Inhibition of RPAR administered perorally at 25 mg/kg dose. In kind it is functional. The settings on record: route oral. Summed up: as §2
Data set [23] can be described thus: Potassium salt excretion in conscious rat at the dose of 1.0 mg/kg expressed as urinary excretion in treated rats/urinary excretion in control rats. In kind it is ADME, organism-based, Urine. The arrangement: dose 1 mg/kg. The settings on record: in vivo. Summed up:
as §1

The test system of data set [24] is Rattus norvegicus. The data set can be described thus: Blood pressure change in rats after oral administration of 50 mg/kg dose after 4 hours. Format: functional. Summed up: as §4
The species entered for data set [25] is Rattus norvegicus. The data set can be described thus: Compound was tested for diuretic activity in rats; I=Inactive. Format: functional, organism-based. The settings on record: Urine. Summed up: as §3
Data set [26] has as its system Rattus norvegicus. As to the kind of experiment: Compound was tested for inhibition of RPAR administered perorally at 25 mg/kg dose; I=Inactive. The arrangement: dose 25 mg/kg. In kind it is functional, organism-based. Summed up:
as §2

The test system of data set [27] is Rattus norvegicus. The data set can be described thus: Compound was tested for inhibition of RPAR administered perorally at 50 mg/kg dose. The settings on record: route oral. Format: functional. Summed up:
as §2

Data set [28] concerns Rattus norvegicus. As to the kind of experiment: Compound was tested for inhibition of RPAR administered perorally at 25 mg/kg dose. In kind it is functional. The settings on record: route oral. Summed up: as §2
Data set [29] relates to Rattus norvegicus. As to the kind of experiment: Compound was tested for inhibition of RPAR administered perorally at 100 mg/kg dose. The settings on record: route oral. Format: functional. Summed up: as §2
In data set [30] the test system is Rattus norvegicus. As to the kind of experiment: Compound was tested for blood pressure change in rats after oral administration of 50 mg/kg dose after 4 hours. In kind it is functional. Summed up:
as §4

Data set [31] has as its system Rattus norvegicus. The data set can be described thus: Compound was tested for blood pressure change in rats after oral administration of 50 mg/kg dose after 24 hours. In kind it is functional. Summed up: as §4

The source made the active and inactive calls.

For orientation: inhibition in vivo means the share of the control response that was lost under treatment. Low values mean little suppression, high ones strong suppression. For the molecule `Nc1nc(=O)c(Br)c(-c2ccccc2)[nH]1` [BROPIRIMINE], the “K+ excretion” value in [1] is 1.5; in data set [7], 1.1; in [11] it was 1.3; in [17] it was 1.3; in [20], 1.1; in data set [23], 1. In addition, the “Na+ excretion” value came to 2.3 in [2]; 2.8 in [5]; 1.3 in [6]; 1.5 in data set [13]; 1.1 in data set [18]; 2.9 in [19]. For the same molecule, the Urinary volume with Rattus norvegicus [3] came out at 2.7; in the data set with Rattus norvegicus [4] it was 1.1; with Rattus norvegicus [12], 1.2; in the data set with Rattus norvegicus [14], 1.3; in the data set with Rattus norvegicus [16], 2.6; in the data set on Rattus norvegicus [21], 2.5. In the data set with Rattus norvegicus [8], testing at 100 mg/kg gave an inhibition in vivo of 44%. In addition, testing at 50 mg/kg in the data set with Rattus norvegicus [9] gave an inhibition in vivo of 31%. The same molecule returned a Diuretic activity in the data set listed under Rattus norvegicus [10] of 7.41. The MABP change in the data set on Rattus norvegicus [15] is reported as -22 mmHg; in the data set on Rattus norvegicus [24] it was 0 mmHg. Moreover, 25 mg/kg produced 13% inhibition in vivo with Rattus norvegicus [22].

For `Nc1nc(O)cc(-c2ccccc2)n1`, the Diuretic activity result in the data set listed under Rattus norvegicus [25] is “inactive”. Also, the inhibition result in the data set with Rattus norvegicus [26] was “inactive”.

For the molecule `Cn1c(N)nc(-c2ccccc2)c(Br)c1=O`, the “K+ excretion” value in data set [1] was 2.2; in data set [7] it was 1.1; in [11], 2.2; in [17], 1.7; in [20] it was 1.3; in data set [23], 1. Also, the “Na+ excretion” value in data set [2] is 2.1; in [5] it was 2.8; in data set [6] it was 1.2; in [13] it was 1.3; in [18], 1; in data set [19], 2.5. Besides, the Urinary volume is 2.8 in the data set with Rattus norvegicus [3]; 1 in the data set on Rattus norvegicus [4]; 0.9 with Rattus norvegicus [12]; 1.4 with Rattus norvegicus [14]; 2.5 with Rattus norvegicus [16]; 2.3 with Rattus norvegicus [21]. In the data set with Rattus norvegicus [27], this molecule displayed an inhibition in vivo at 50 mg/kg of 64%. This molecule also came in with a Diuretic activity in the data set listed under Rattus norvegicus [10] of 5.52. In the data set with Rattus norvegicus [28], this molecule returned an inhibition in vivo at 25 mg/kg of 36%. Besides, the results for the MABP change with Rattus norvegicus [15] and with Rattus norvegicus [24] were -7 mmHg and -12 mmHg, respectively. Also, 100 mg/kg produced 74% inhibition in vivo in the data set with Rattus norvegicus [29].

Take `NS(=O)(=O)c1cc2c(cc1Cl)NCNS2(=O)=O` [HYDROCHLOROTHIAZIDE]: the “K+ excretion” value in [1] is on record as 1.5; in data set [7], 1.2; in [11], 1.7; in data set [17], 1.5; in data set [20], 1.6; in data set [23], 1.6. The “Na+ excretion” value in [2] is 2.4; in [5], 2.5; in [6], 2; in [13] it was 2.1; in data set [18], 1.7; in data set [19], 2.4. In addition, the Urinary volume was found to be 2.7 in the data set on Rattus norvegicus [3]; 1.9 in the data set on Rattus norvegicus [4]; 2.3 in the data set on Rattus norvegicus [12]; 2.2 in the data set with Rattus norvegicus [14]; 2.6 with Rattus norvegicus [16]; 2.4 with Rattus norvegicus [21]. In addition, the results for the MABP change in the data set on Rattus norvegicus [30] and in the data set with Rattus norvegicus [31] were 0 mmHg and 2 mmHg, respectively. This molecule showed a Diuretic activity in the data set listed under Rattus norvegicus [10] of 7.18.
